Measurements as given in ChEMBL document CHEMBL5058577, “EUbOPEN Chemogenomics Library 2 (Multiplex)” (2022).

System: HEK-293T
Assay: Multiplex assay against HEK293T
Type: toxicity, cell-based
Details: human
Outline: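 At seeding, live cells were stained with Hoechst33342, BioTracker Green Microtubule Cytoskeleton Dye, MitoTracker Red and Annexin V Alexa Fluor 680. After compound addition they were imaged on a CQ1 microscope at 37°C and 5% CO2, and CellPathfinder machine-learning gating sorted them into Hoechst high-intensity objects or normal cells, with normal cells further split into healthy, pyknosed or fragmented nuclei and pyknosed cells into mitotic or apoptotic. Tubulin, mitochondrial-mass and membrane-permeability phenotypes are given as per cents of cells with healthy nuclei.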

[1] = 12 h, 1 µM, compound concentration 1 uM, replicate 1
[2] = 12 h, 1 µM, compound concentration 1 uM, replicate 2
[3] = 12 h, 10 µM, compound concentration 10 uM, replicate 1
[4] = 12 h, 10 µM, compound concentration 10 uM, replicate 2
[5] = 24 h, 1 µM, compound concentration 1 uM, replicate 1
[6] = 24 h, 1 µM, compound concentration 1 uM, replicate 2
[7] = 24 h, 10 µM, compound concentration 10 uM, replicate 1
[8] = 24 h, 10 µM, compound concentration 10 uM, replicate 2
[9] = 48 h, 1 µM, compound concentration 1 uM, replicate 1
[10] = 48 h, 1 µM, compound concentration 1 uM, replicate 2
[11] = 48 h, 10 µM, compound concentration 10 uM, replicate 1
[12] = 48 h, 10 µM, compound concentration 10 uM, replicate 2

CN1C[C@H](C(=O)N[C@]2(C)O[C@@]3(O)[C@@H]4CCCN4C(=O)[C@H](Cc4ccccc4)N3C2=O)C[C@@H]2c3cccc4[nH]cc(c34)C[C@H]21.CS(=O)(=O)O [DIHYDROERGOTAMINE MESYLATE]
Population Apoptotic (%) [1]: 38% | Population Fragmented Nuclei (%) [1]: 6% | Population Healthy Nuclei (%) [1]: 84% | Population Hoechst High Intensity Objects (%) [1]: 5% | Population Membrane Permeable-Phenotype (%) [1]: 0% | Population Mitochondria Different-Phenotype (%) [1]: 41% | Population Mitotic Cells (%) [1]: 61% | Population Normal (%) [1]: 94% | Population Pyknosed Nuclei (%) [1]: 8% | Population Tubulin-Different-Phenotype (%) [1]: 26% | Total Cell Count [1]: 418 | Population Apoptotic (%) [2]: 46% | Population Fragmented Nuclei (%) [2]: 3% | Population Healthy Nuclei (%) [2]: 81% | Population Mitochondria Different-Phenotype (%) [2]: 65% | Population Mitotic Cells (%) [2]: 53% | Population Pyknosed Nuclei (%) [2]: 14% | Population Tubulin-Different-Phenotype (%) [2]: 17% | Total Cell Count [2]: 285 | Population Apoptotic (%) [3]: 31% | Population Fragmented Nuclei (%) [3]: 7% | Population Healthy Nuclei (%) [3]: 76% | Population Hoechst High Intensity Objects (%) [3]: 9% | Population Membrane Permeable-Phenotype (%) [3]: 0% | Population Mitochondria Different-Phenotype (%) [3]: 48% | Population Mitotic Cells (%) [3]: 68% | Population Normal (%) [3]: 90% | Population Pyknosed Nuclei (%) [3]: 15% | Population Tubulin-Different-Phenotype (%) [3]: 29% | Total Cell Count [3]: 403 | Population Apoptotic (%) [4]: 53% | Population Fragmented Nuclei (%) [4]: 5% | Population Healthy Nuclei (%) [4]: 80% | Population Hoechst High Intensity Objects (%) [4]: 11% | Population Mitochondria Different-Phenotype (%) [4]: 61% | Population Mitotic Cells (%) [4]: 46% | Population Normal (%) [4]: 88% | Population Pyknosed Nuclei (%) [4]: 13% | Population Tubulin-Different-Phenotype (%) [4]: 23% | Total Cell Count [4]: 435 | Population Apoptotic (%) [5]: 28% | Population Fragmented Nuclei (%) [5]: 9% | Population Healthy Nuclei (%) [5]: 80% | Population Hoechst High Intensity Objects (%) [5]: 4% | Population Membrane Permeable-Phenotype (%) [5]: 0% | Population Mitochondria Different-Phenotype (%) [5]: 28% | Population Mitotic Cells (%) [5]: 71% | Population Normal (%) [5]: 95% | Population Pyknosed Nuclei (%) [5]: 9% | Population Tubulin-Different-Phenotype (%) [5]: 20% | Total Cell Count [5]: 621 | Population Apoptotic (%) [6]: 51% | Population Fragmented Nuclei (%) [6]: 7% | Population Healthy Nuclei (%) [6]: 84% | Population Hoechst High Intensity Objects (%) [6]: 3% | Population Mitochondria Different-Phenotype (%) [6]: 41% | Population Mitotic Cells (%) [6]: 48% | Population Normal (%) [6]: 96% | Population Pyknosed Nuclei (%) [6]: 8% | Population Tubulin-Different-Phenotype (%) [6]: 12% | Total Cell Count [6]: 341 | Population Apoptotic (%) [7]: 27% | Population Fragmented Nuclei (%) [7]: 10% | Population Healthy Nuclei (%) [7]: 76% | Population Hoechst High Intensity Objects (%) [7]: 5% | Population Membrane Permeable-Phenotype (%) [7]: 0% | Population Mitochondria Different-Phenotype (%) [7]: 33% | Population Mitotic Cells (%) [7]: 72% | Population Normal (%) [7]: 94% | Population Pyknosed Nuclei (%) [7]: 13% | Population Tubulin-Different-Phenotype (%) [7]: 26% | Total Cell Count [7]: 480 | Population Apoptotic (%) [8]: 32% | Population Fragmented Nuclei (%) [8]: 9% | Population Healthy Nuclei (%) [8]: 84% | Population Hoechst High Intensity Objects (%) [8]: 6% | Population Mitochondria Different-Phenotype (%) [8]: 39% | Population Mitotic Cells (%) [8]: 67% | Population Normal (%) [8]: 93% | Population Pyknosed Nuclei (%) [8]: 6% | Population Tubulin-Different-Phenotype (%) [8]: 16% | Total Cell Count [8]: 567 | Population Apoptotic (%) [9]: 29% | Population Fragmented Nuclei (%) [9]: 14% | Population Healthy Nuclei (%) [9]: 78% | Population Hoechst High Intensity Objects (%) [9]: 2% | Population Membrane Permeable-Phenotype (%) [9]: 1% | Population Mitochondria Different-Phenotype (%) [9]: 17% | Population Mitotic Cells (%) [9]: 70% | Population Normal (%) [9]: 97% | Population Pyknosed Nuclei (%) [9]: 6% | Population Tubulin-Different-Phenotype (%) [9]: 11% | Total Cell Count [9]: 1011 | Population Apoptotic (%) [10]: 28% | Population Fragmented Nuclei (%) [10]: 12% | Population Healthy Nuclei (%) [10]: 82% | Population Membrane Permeable-Phenotype (%) [10]: 0% | Population Mitochondria Different-Phenotype (%) [10]: 23% | Population Mitotic Cells (%) [10]: 71% | Population Pyknosed Nuclei (%) [10]: 5% | Population Tubulin-Different-Phenotype (%) [10]: 9% | Total Cell Count [10]: 524 | Population Apoptotic (%) [11]: 22% | Population Fragmented Nuclei (%) [11]: 15% | Population Healthy Nuclei (%) [11]: 76% | Population Hoechst High Intensity Objects (%) [11]: 2% | Population Membrane Permeable-Phenotype (%) [11]: 0% | Population Mitochondria Different-Phenotype (%) [11]: 20% | Population Mitotic Cells (%) [11]: 77% | Population Normal (%) [11]: 97% | Population Pyknosed Nuclei (%) [11]: 7% | Population Tubulin-Different-Phenotype (%) [11]: 12% | Total Cell Count [11]: 778 | Population Apoptotic (%) [12]: 31% | Population Healthy Nuclei (%) [12]: 77% | Population Hoechst High Intensity Objects (%) [12]: 1% | Population Mitochondria Different-Phenotype (%) [12]: 21% | Population Mitotic Cells (%) [12]: 68% | Population Normal (%) [12]: 98% | Population Pyknosed Nuclei (%) [12]: 6% | Population Tubulin-Different-Phenotype (%) [12]: 11% | Total Cell Count [12]: 793

CSc1nc(NC2CCCC2)c([N+](=O)[O-])c(NC2CCCC2)n1 [GS-39783]
Population Apoptotic (%) [1]: 45% | Population Fragmented Nuclei (%) [1]: 11% | Population Healthy Nuclei (%) [1]: 74% | Population Hoechst High Intensity Objects (%) [1]: 8% | Population Membrane Permeable-Phenotype (%) [1]: 0% | Population Mitochondria Different-Phenotype (%) [1]: 41% | Population Mitotic Cells (%) [1]: 54% | Population Normal (%) [1]: 91% | Population Pyknosed Nuclei (%) [1]: 14% | Population Tubulin-Different-Phenotype (%) [1]: 30% | Total Cell Count [1]: 346 | Population Apoptotic (%) [2]: 40% | Population Fragmented Nuclei (%) [2]: 3% | Population Healthy Nuclei (%) [2]: 85% | Population Hoechst High Intensity Objects (%) [2]: 4% | Population Mitochondria Different-Phenotype (%) [2]: 68% | Population Mitotic Cells (%) [2]: 59% | Population Normal (%) [2]: 95% | Population Pyknosed Nuclei (%) [2]: 11% | Population Tubulin-Different-Phenotype (%) [2]: 27% | Total Cell Count [2]: 301 | Population Apoptotic (%) [3]: 29% | Population Fragmented Nuclei (%) [3]: 6% | Population Healthy Nuclei (%) [3]: 81% | Population Hoechst High Intensity Objects (%) [3]: 6% | Population Membrane Permeable-Phenotype (%) [3]: 0% | Population Mitochondria Different-Phenotype (%) [3]: 50% | Population Mitotic Cells (%) [3]: 70% | Population Normal (%) [3]: 93% | Population Pyknosed Nuclei (%) [3]: 12% | Population Tubulin-Different-Phenotype (%) [3]: 40% | Total Cell Count [3]: 449 | Population Apoptotic (%) [4]: 40% | Population Fragmented Nuclei (%) [4]: 5% | Population Healthy Nuclei (%) [4]: 84% | Population Hoechst High Intensity Objects (%) [4]: 5% | Population Mitochondria Different-Phenotype (%) [4]: 68% | Population Mitotic Cells (%) [4]: 60% | Population Normal (%) [4]: 94% | Population Pyknosed Nuclei (%) [4]: 10% | Population Tubulin-Different-Phenotype (%) [4]: 29% | Total Cell Count [4]: 406 | Population Apoptotic (%) [5]: 30% | Population Fragmented Nuclei (%) [5]: 12% | Population Healthy Nuclei (%) [5]: 76% | Population Hoechst High Intensity Objects (%) [5]: 7% | Population Membrane Permeable-Phenotype (%) [5]: 0% | Population Mitochondria Different-Phenotype (%) [5]: 25% | Population Mitotic Cells (%) [5]: 69% | Population Normal (%) [5]: 92% | Population Pyknosed Nuclei (%) [5]: 11% | Population Tubulin-Different-Phenotype (%) [5]: 19% | Total Cell Count [5]: 492 | Population Apoptotic (%) [6]: 38% | Population Fragmented Nuclei (%) [6]: 7% | Population Healthy Nuclei (%) [6]: 84% | Population Hoechst High Intensity Objects (%) [6]: 8% | Population Mitochondria Different-Phenotype (%) [6]: 51% | Population Mitotic Cells (%) [6]: 61% | Population Normal (%) [6]: 91% | Population Pyknosed Nuclei (%) [6]: 7% | Total Cell Count [6]: 360 | Population Apoptotic (%) [7]: 27% | Population Fragmented Nuclei (%) [7]: 11% | Population Healthy Nuclei (%) [7]: 78% | Population Hoechst High Intensity Objects (%) [7]: 5% | Population Membrane Permeable-Phenotype (%) [7]: 1% | Population Mitochondria Different-Phenotype (%) [7]: 30% | Population Mitotic Cells (%) [7]: 72% | Population Normal (%) [7]: 94% | Population Pyknosed Nuclei (%) [7]: 10% | Population Tubulin-Different-Phenotype (%) [7]: 30% | Total Cell Count [7]: 553 | Population Apoptotic (%) [8]: 37% | Population Fragmented Nuclei (%) [8]: 8% | Population Healthy Nuclei (%) [8]: 83% | Population Hoechst High Intensity Objects (%) [8]: 6% | Population Membrane Permeable-Phenotype (%) [8]: 0% | Population Mitochondria Different-Phenotype (%) [8]: 52% | Population Mitotic Cells (%) [8]: 62% | Population Normal (%) [8]: 93% | Population Pyknosed Nuclei (%) [8]: 7% | Population Tubulin-Different-Phenotype (%) [8]: 28% | Total Cell Count [8]: 474 | Population Apoptotic (%) [9]: 35% | Population Fragmented Nuclei (%) [9]: 15% | Population Healthy Nuclei (%) [9]: 74% | Population Hoechst High Intensity Objects (%) [9]: 3% | Population Membrane Permeable-Phenotype (%) [9]: 1% | Population Mitochondria Different-Phenotype (%) [9]: 22% | Population Mitotic Cells (%) [9]: 64% | Population Normal (%) [9]: 96% | Population Pyknosed Nuclei (%) [9]: 9% | Population Tubulin-Different-Phenotype (%) [9]: 22% | Total Cell Count [9]: 775 | Population Apoptotic (%) [10]: 30% | Population Fragmented Nuclei (%) [10]: 13% | Population Healthy Nuclei (%) [10]: 77% | Population Hoechst High Intensity Objects (%) [10]: 6% | Population Membrane Permeable-Phenotype (%) [10]: 0% | Population Mitochondria Different-Phenotype (%) [10]: 32% | Population Mitotic Cells (%) [10]: 69% | Population Normal (%) [10]: 93% | Population Pyknosed Nuclei (%) [10]: 8% | Population Tubulin-Different-Phenotype (%) [10]: 24% | Total Cell Count [10]: 505 | Population Apoptotic (%) [11]: 17% | Population Fragmented Nuclei (%) [11]: 14% | Population Healthy Nuclei (%) [11]: 78% | Population Hoechst High Intensity Objects (%) [11]: 3% | Population Membrane Permeable-Phenotype (%) [11]: 1% | Population Mitochondria Different-Phenotype (%) [11]: 27% | Population Mitotic Cells (%) [11]: 82% | Population Normal (%) [11]: 96% | Population Pyknosed Nuclei (%) [11]: 7% | Population Tubulin-Different-Phenotype (%) [11]: 21% | Total Cell Count [11]: 856 | Population Apoptotic (%) [12]: 30% | Population Fragmented Nuclei (%) [12]: 13% | Population Healthy Nuclei (%) [12]: 77% | Population Hoechst High Intensity Objects (%) [12]: 5% | Population Membrane Permeable-Phenotype (%) [12]: 0% | Population Mitochondria Different-Phenotype (%) [12]: 35% | Population Mitotic Cells (%) [12]: 69% | Population Normal (%) [12]: 94% | Population Pyknosed Nuclei (%) [12]: 8% | Total Cell Count [12]: 647
